Measurements taken from ChEMBL document CHEMBL3797094, “Turmeric Sesquiterpenoids: Expeditious Resolution, Comparative Bioactivity, and a New Bicyclic Turmeronoid” (J Nat Prod, 2016).
Activity calls are given as the source filed them. The calls are words filed in the database; no cut-off is given here.

Columns and labels:
[1] = species on record: Homo sapiens; experiment: Activation of NF-kappaB (unknown origin) in NIH/3T3-KBF-Luc cells at 1 to 50 uM coincubated with TNF-alpha after 6 hrs by luciferase reporter gene assay; assay type: cell-based
Method in brief: (§1)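 NIH-3T3-KBF-Luc fibroblasts (15 × 10⁴ cells/mL) were kept at 37 °C and 5% CO2 in DMEM with 10% heat-inactivated FBS. Cells were preincubated with the compounds at rising concentrations, then stimulated with TNFα for 6 h. They were PBS-washed and lysed for 15 min at rt in Tris-phosphate pH 7.8 with 1% Triton X-100. Luciferase was read in the supernatant, with TNFα alone set as 100%.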

[2] = biological target: Signal transducer and activator of transcription 3 (Homo sapiens) (UniProt P40763); experiment: Inhibition of IFN gamma-induced STAT3 (unknown origin) activation in HeLa-STAT3-Luc cells at 1 to 50 uM after 6 hrs by luciferase reporter gene assay; assay type: cell-based
Chain of Signal transducer and activator of transcription 3 (Homo sapiens) (P40763 whole entry): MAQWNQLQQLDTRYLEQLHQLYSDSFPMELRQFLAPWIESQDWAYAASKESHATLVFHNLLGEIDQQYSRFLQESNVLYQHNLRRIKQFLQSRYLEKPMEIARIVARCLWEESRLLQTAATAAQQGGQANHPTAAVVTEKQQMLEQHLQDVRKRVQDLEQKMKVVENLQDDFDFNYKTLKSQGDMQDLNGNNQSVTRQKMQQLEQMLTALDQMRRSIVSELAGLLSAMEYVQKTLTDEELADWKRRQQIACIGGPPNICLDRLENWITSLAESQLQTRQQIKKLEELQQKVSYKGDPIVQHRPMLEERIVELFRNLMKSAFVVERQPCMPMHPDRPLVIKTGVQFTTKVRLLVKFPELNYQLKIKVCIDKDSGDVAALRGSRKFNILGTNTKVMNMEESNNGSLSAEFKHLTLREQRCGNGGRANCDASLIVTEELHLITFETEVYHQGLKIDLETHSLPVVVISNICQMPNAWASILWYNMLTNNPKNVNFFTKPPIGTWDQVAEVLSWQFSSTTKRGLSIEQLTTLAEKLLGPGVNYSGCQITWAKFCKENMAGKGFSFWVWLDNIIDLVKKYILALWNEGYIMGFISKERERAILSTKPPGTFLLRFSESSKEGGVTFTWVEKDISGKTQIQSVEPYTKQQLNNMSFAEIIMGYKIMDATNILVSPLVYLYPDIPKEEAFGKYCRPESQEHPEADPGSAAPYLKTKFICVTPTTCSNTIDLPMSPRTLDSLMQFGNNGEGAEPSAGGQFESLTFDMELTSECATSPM
Method in brief: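 HeLa-STAT3-Luc reporter cells (15 × 10⁴ cells/mL, DMEM with 10% FBS, 37 °C, 5% CO2) were preincubated with the compounds at rising concentrations, then stimulated with IFNγ for 6 h. Lysate luciferase is expressed as percent inhibition, with IFNγ-induced activity set as 100%.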

[3] = biological target: T1, Nuclear factor erythroid 2-related factor 2 (Homo sapiens) (UniProt Q16236); experiment: Activation of Nrf2 (unknown origin) in HaCaT-ARE-Luc cells at 1 to 50 uM after 6 hrs by luciferase reporter gene assay; assay type: cell-based
T1 sequence (whole entry): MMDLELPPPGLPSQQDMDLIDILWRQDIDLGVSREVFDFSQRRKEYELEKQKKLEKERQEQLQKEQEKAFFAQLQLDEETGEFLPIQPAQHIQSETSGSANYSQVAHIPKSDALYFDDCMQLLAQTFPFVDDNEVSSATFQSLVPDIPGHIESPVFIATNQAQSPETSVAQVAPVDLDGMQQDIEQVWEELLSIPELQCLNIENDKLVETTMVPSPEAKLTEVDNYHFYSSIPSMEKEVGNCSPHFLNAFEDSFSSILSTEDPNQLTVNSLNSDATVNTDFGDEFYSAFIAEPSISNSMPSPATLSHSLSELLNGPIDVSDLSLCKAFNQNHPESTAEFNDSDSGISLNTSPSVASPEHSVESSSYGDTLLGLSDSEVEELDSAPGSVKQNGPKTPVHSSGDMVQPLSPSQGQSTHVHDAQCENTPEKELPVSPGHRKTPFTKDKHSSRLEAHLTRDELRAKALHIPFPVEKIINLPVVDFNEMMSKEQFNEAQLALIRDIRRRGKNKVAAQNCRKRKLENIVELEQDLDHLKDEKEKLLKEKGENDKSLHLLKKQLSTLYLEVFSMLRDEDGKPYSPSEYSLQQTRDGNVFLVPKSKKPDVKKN
Method in brief: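 HaCaT-ARE-Luc cells (15 × 10⁴ cells/mL, DMEM with 10% FBS, 37 °C, 5% CO2) were exposed to the compounds alone at rising concentrations for 6 h. Cells were PBS-washed and lysed in Tris-phosphate pH 7.8 with Triton X-100. Luciferase activity in the cleared lysate is given as fold induction over basal.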

[4] = biological target: Hypoxia-inducible factor 1-alpha (Homo sapiens) (UniProt Q16665); experiment: Inhibition of DFX induced HIF-1 alpha (unknown origin) activation in NIH/3T3-EPO-Luc cells at 1 to 50 uM after 6 hrs by luciferase reporter gene assay; assay type: cell-based
Chain of Hypoxia-inducible factor 1-alpha (Homo sapiens) (Q16665 whole entry, looked up): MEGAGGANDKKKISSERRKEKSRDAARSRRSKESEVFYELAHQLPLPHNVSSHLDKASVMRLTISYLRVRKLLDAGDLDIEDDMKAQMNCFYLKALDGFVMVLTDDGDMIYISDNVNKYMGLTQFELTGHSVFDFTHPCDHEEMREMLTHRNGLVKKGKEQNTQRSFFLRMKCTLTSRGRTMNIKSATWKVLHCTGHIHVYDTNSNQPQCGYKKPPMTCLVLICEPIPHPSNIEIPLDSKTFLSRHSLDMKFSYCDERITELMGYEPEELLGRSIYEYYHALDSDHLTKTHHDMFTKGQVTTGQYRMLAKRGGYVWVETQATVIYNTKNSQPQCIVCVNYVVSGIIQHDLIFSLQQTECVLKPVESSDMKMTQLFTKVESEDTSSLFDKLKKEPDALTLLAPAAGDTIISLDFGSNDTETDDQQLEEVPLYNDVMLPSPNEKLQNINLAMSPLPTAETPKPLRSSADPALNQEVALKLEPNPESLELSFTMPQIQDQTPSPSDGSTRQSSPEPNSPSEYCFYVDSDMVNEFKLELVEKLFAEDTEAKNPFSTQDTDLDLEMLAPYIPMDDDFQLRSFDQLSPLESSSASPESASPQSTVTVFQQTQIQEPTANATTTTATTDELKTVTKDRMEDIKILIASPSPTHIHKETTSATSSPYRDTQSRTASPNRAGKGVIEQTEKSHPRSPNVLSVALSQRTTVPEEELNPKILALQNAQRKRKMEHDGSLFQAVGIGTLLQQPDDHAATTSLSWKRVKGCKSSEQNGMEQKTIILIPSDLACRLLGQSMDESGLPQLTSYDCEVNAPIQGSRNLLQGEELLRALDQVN
Method in brief: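 NIH-3T3-EPO-Luc cells (15 × 10⁴ cells/mL, DMEM with 10% FBS, 37 °C) were preincubated with the compounds at rising concentrations, then given DFX (150 μM) for 6 h. Luciferase was measured in the cleared Tris-phosphate/Triton lysate and expressed as fold induction over basal.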

[5] = tested on: HeLa; experiment: Cytotoxicity against human HeLa-STAT3-Luc cells assessed as cell viability at 1 to 50 uM after 12 hrs by YOYO-1 staining based fluorescence assay
[6] = Cytotoxicity against mouse NIH/3T3-KBF-Luc cells assessed as cell viability at 1 to 50 uM after 12 hrs by YOYO-1 staining based fluorescence assay; settings: nih3t3, 12 h
[7] = tested on: HaCaT; experiment: Cytotoxicity against human HaCaT-ARE-Luc cells assessed as cell viability at 1 to 50 uM after 12 hrs by YOYO-1 staining based fluorescence assay
[8] = species on record: Homo sapiens; experiment: Inhibition of TNF alpha-induced NF-kappaB (unknown origin) activation in NIH/3T3-KBF-Luc cells assessed as suppression of IKappaB alpha phosphorylation at 1 to 50 uM preincubated for 15 mins followed by TNF alpha stimulation for 30 mins by western blot analysis; assay type: cell-based
Method in brief: (§2)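 NIH-3T3-KBF-Luc cells were treated with the compounds for 15 min, then stimulated with TNFα (30 ng/mL) for 30 min. Lysis used Hepes pH 8.0 buffer with 0.5% NP-40 and protease/phosphatase inhibitors (15 min, 4 °C), then 10000g for 10 min. After Bradford assay, 20 μg protein was run on 10% SDS-PAGE and blotted to nitrocellulose. Blocking was 5% milk overnight; phospho-protein detection was by ECL.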

[9] = species on record: Homo sapiens; experiment: Inhibition of TNF alpha-induced NF-kappaB (unknown origin) activation in NIH/3T3-KBF-Luc cells assessed as suppression of p65 phosphorylation at 1 to 50 uM preincubated for 15 mins followed by TNF alpha stimulation for 30 mins by western blot analysis; assay type: cell-based; method in brief: as §2
[10] = Inhibition of TNF alpha-induced NF-kappaB (unknown origin) activation in NIH/3T3-KBF-Luc cells after 6 hrs by luciferase reporter gene assay; assay type: cell-based; settings: Homo sapiens; method in brief: as §1
[11] = Cytotoxicity against mouse NIH/3T3-EPO-Luc cells assessed as cell viability at 1 to 50 uM after 12 hrs by YOYO-1 staining based fluorescence assay; settings: nih3t3, 12 h

For `C=C1C=C[C@H]([C@@H](C)CC(=O)C=C(C)C)CC1`, the Activity [1] was “Active”, the Activity [2] was “inactive” and the Activity [3] was “Active”. The inhibition [4] was “inactive”.
In the case of `CC(C)=CC(=O)C[C@H](C)c1ccc(C)cc1`, the Activity [5] is reported as “Non-toxic”, the Activity [6] is reported as “Non-toxic” and the Activity [3] is reported as “inactive”. The Activity [7] was “Non-toxic”, the inhibition [8] was “Active” and the inhibition [9] was “Active”. For the same molecule, the IC50 [10] was 22.7 µM, the Activity [11] was “Non-toxic” and the inhibition [4] was “inactive”.
